Activity calls are given as the source filed them. The calls are words filed in the database; no cut-off is given here.

For data set [1], the system named is Influenza A virus. Put plainly: Antiviral activity against Influenza A virus (A/Puerto Rico/8/34(H1N1)) infected in MDCK cells assessed as reduction in virus titer preincubated with virus for 1 hr followed by viral infection measured after 24 hrs by crystal violet staining based plaque assay. As to conditions: A/Puerto Rico/8/1934(H1N1). Type of data set: functional, cell-based. An outline of the steps:
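PR8 (MOI 1.0) preincubated with compound (2.5–10 μM) 1 h at 37 °C, then used to infect MDCK cells. After adsorption, medium with the same compound concentration was added. At 24 h p.i. supernatant virus titer was measured by plaque assay; n = 3.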

Data set [2] has as its system Influenza A virus. The data set is described as follows: Antiviral activity against Influenza A virus (A/Puerto Rico/8/34(H1N1)) infected in MDCK cells assessed as virus yeild reduction at 10 uM preincubated with cells for 1 hr followed by viral infection for 1 hr measured at 24 hrs post infection by crystal violet staining based plaque assay. Type of data set: functional, cell-based. As to conditions: A/Puerto Rico/8/1934(H1N1). The gist of the method:
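Time-of-addition on MDCK cells, PR8 MOI 1.0, 10 μM compound. Three arms: cells pretreated before infection; compound present during adsorption 1 h at 4 °C; or compound added after removal of unadsorbed virus. Virus yield at 24 h p.i. by plaque assay; n = 3.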

The species named for the next data set is Canis lupus familiaris. Put plainly: Inhibition of NFkappaB activation-mediated viral endocytosis in MDCK cells infected with Influenza A virus (A/Puerto Rico/8/34(H1N1)) assessed as Akt phosphorylation level at 10 uM preincubated with virus for 1 hr followed by viral infection measured after 4 hrs by Western blot method relative to control (reference value: 1.4). The format is cell-based. An outline of the steps:
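PR8 (MOI 1.0) pretreated with compound 1 h at 37 °C, then MDCK cells were kept in infecting medium with 5 or 10 μM for 4 h; ribavirin 50 μg/mL as comparator. Lysates were immunoblotted for phospho-ERK1/2, p38, NF-κB or Akt, with β-actin/GAPDH loading controls and AP/NBT-BCIP detection. Densitometry was normalised to uninfected cells (= 1.0); n = 3.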

Data set [3] can be described thus: Drug uptake in human A549 cells at 20 uM after 4 hrs by DAPI staining based confocal microscopic analysis. Particulars: a549, 4 h. Type of data set: ADME, cell-based. The gist of the method: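 A549 cells incubated with 20 μM compound 4 h at 37 °C, then fixed and DAPI-stained. Compound intrinsic fluorescence located by confocal microscopy.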
Data set [4] deals with Influenza A virus. Put plainly: Antiviral activity against Influenza A virus (A/Puerto Rico/8/34(H1N1)) infected in MDCK cells assessed as virus yeild reduction preincubated with virus at 37 degreeC for 1 hr followed by viral infection for 1 hr measured after 3 days by crystal violet staining based plaque assay. Particulars: A/Puerto Rico/8/1934(H1N1). The format is functional, cell-based. An outline of the steps:
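Plaque reduction: about 50–100 PFU/well of PR8, Cal09 or Minnesota preincubated with compound (0–10 μM) 1 h at 37 °C. Mixture then adsorbed to MDCK monolayers 1 h at 4 °C. Overlay was DMEM with 1.5% agarose, DEAE-dextran and 1 μg/mL TPCK-trypsin for 3 days at 37 °C. Glutaraldehyde fix, crystal violet stain, plaque count; IC50 derived; n = 4.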

Data set [5] has as its system Influenza A virus (A/Puerto Rico/8/1934(H1N1)). Put plainly: Inhibition of Influenza A virus (A/Puerto Rico/8/34(H1N1)) neuraminidase using MUNANA as substrate preincubated for 30 mins followed by substrate addition measured after 30 mins by fluorescence assay relative to control. An outline of the steps: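 Inactivated PR8 virus supernatant mixed with compound (10 μM) in 33 mM MES […], 4 mM CaCl2 for 30 min at 37 °C. MUNANA (20 μM) was added for 30 min at 37 °C and the reaction stopped with glycine/ethanol pH 10.7. Fluorescence read at ex 360 / em 440 nm; zanamivir 10 μM as reference; n = 3.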

Data set [6] in a line: Cytotoxicity against MDCK cells after 48 hrs by resazurin based fluorescence method. The format is cell-based, Canis lupus familiaris. Particulars: dog. An outline of the steps:
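Confluent MDCK, A549 or H1299 cells exposed in triplicate to compound for 48 h at 37 °C (A549/H1299 at 20 μM). Resazurin added to 0.2 mg/mL final for 16 h. Fluorescence read at ex 544 / em 595 nm; viability as % of untreated.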

The nature of data set [7]: Selectivity index, ratio of CC50 for MDCK cells to IC50 for Influenza A virus (A/Puerto Rico/8/34(H1N1)) infected in MDCK cells assessed as reduction in virus-induced cytopathic effect. As to conditions: dog, read-out: Ratio CC50/IC50. The format is toxicity, cell-based.

Consider `O=C(Nc1ccccc1Nc1c2ccccc2nc2c1[nH]c1ccccc12)c1cccc(B(O)O)c1`, for which, in the data set with Influenza A virus [1], the Activity entry is “Dose-dependent effect” and the IC50 turned out to be 2.2 µM. Further, the outcome with Influenza A virus [2] was inactive. Further, the fold change (FC) in the data set listed under Canis lupus familiaris came out at 0.8. Further, in data set [3], the Drug uptake entry was “Active”. Moreover, the IC50 with Influenza A virus [4] amounted to 3.2 µM. The inhibition in data set [5] turned out to be 72%. Also, in data set [6], it took 142 µM to reach half-maximal cytotoxicity (CC50 at 48 h). For the same molecule, the selectivity ratio in data set [7] was found to be 27.9.

Source of the values: ChEMBL document CHEMBL4043073, “Boronic Acid Modifications Enhance the Anti-Influenza A Virus Activities of Novel Quindoline Derivatives” (J Med Chem, 2017).
